Test results: ChEMBL document CHEMBL1138222, “9-Benzylidene-naphtho[2,3-b]thiophen-4-ones as novel antimicrotubule agents-synthesis, antiproliferative activity, and inhibition of tubulin polymerization” (J Med Chem, 2006)
Calls of active or inactive are those of the source. The rule behind the calls is not given here.

Experiments:
[1] = Cell cycle arrest in KB/HeLa cells by accumulation at G2/M phase; type: functional, cell-based; settings: Homo sapiens
How it was run: (§1)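 Subconfluent KB/HeLa cells were treated with a concentration series for 24 h at 37 °C, then detached and fixed in 70% ethanol. DNA was stained with propidium iodide alongside RNase digestion and measured by flow cytometry. Phase fractions came from cell-cycle modelling software, and IC50 from nonlinear regression.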

P388 [2] = test: Inhibition of P388 cells growth subcutaneously implanted in CD2F1 mouse at 50 mg/kg, ip between 9 to 14 days; type: functional, organism-based; parameters: dose 50 mg/kg
How it was run: (§2)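 Female CD2F1 mice aged 5-6 weeks received ~1 mm3 P388 tumour fragments subcutaneously on day 0. Dosing was intraperitoneal at 0.1 mL/10 g on days 5, 12 and 19, at 100, 50 or 25 mg/kg; controls received DMSO vehicle. Body weight and subcutaneous tumour growth were recorded three times per week.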

K562 [3] = test: Cell cycle arrest in K562 cells by accumulation at G2/M phase at 0.1 uM; type: functional, Homo sapiens
How it was run: (§3)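 K562 leukaemia cells were exposed to compound for 24 h at 37 °C, pelleted, and washed in PBS. They were fixed in ice-cold 70% ethanol for 30 min at 4 °C. Staining was 30 min in the dark with propidium iodide (0.2 mg/mL) plus RNase (2 mg/mL) in PBS. DNA content was measured by flow cytometry with 488 nm argon laser excitation.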

[4] = Cell cycle arrest in KB/HeLa cells by accumulation at S phase at 0.1 nM; type: functional, cell-based; settings: Homo sapiens; how it was run: as §1
P388 [5] = test: Inhibition of P388 cells growth subcutaneously implanted in CD2F1 mouse at 25 mg/kg, ip after 7 days; type: functional, organism-based; parameters: dose 25 mg/kg; how it was run: as §2
[6] = Cell cycle arrest in KB/HeLa cells by accumulation at G1 phase at 0.3 nM; type: functional, cell-based; settings: Homo sapiens; how it was run: as §1
[7] = Cell cycle arrest in KB/HeLa cells by accumulation at G2/M phase at 10 nM; type: functional, cell-based; settings: Homo sapiens; how it was run: as §1
[8] = Cell cycle arrest in KB/HeLa cells by accumulation at S phase at 1 nM; type: functional, cell-based; settings: Homo sapiens; how it was run: as §1
[9] = Cell cycle arrest in KB/HeLa cells by accumulation at G1 phase at 0.1 nM; type: functional, cell-based; settings: Homo sapiens; how it was run: as §1
[10] = Cell cycle arrest in KB/HeLa cells by accumulation at G1 phase at 10 nM; type: functional, cell-based; settings: Homo sapiens; how it was run: as §1
[11] = Cell cycle arrest in KB/HeLa cells by accumulation at G2/M phase at 1 nM; type: functional, cell-based; settings: Homo sapiens; how it was run: as §1
L1210 [12] = test: Antiproliferative activity against L1210 VCR cells by XTT assay after 48 hrs; type: functional, cell-based; settings: Mus musculus, L1210, 48 h
How it was run: (§4)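 Tumour cell lines were seeded at 1 × 10^3 to 8 × 10^4 cells/well for logarithmic growth and exposed to a concentration series for 48 h. Proliferation was read as cellular metabolic activity by XTT. IC50 came from dose-response curves by nonlinear regression, with at least two replicates.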

[13] = Cell cycle arrest in KB/HeLa cells by accumulation at G1 phase at 31.6 nM; type: functional, cell-based; settings: Homo sapiens; how it was run: as §1
RKO [14] = test: Antiproliferative activity against RKO cells with ectopic-induced p27kip1-expression by XTT assay after 48 hrs; type: functional, cell-based; settings: Homo sapiens
How it was run: (§5)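 RKO colon adenocarcinoma cells carry an ecdysone-inducible p27kip1 vector. On day 1 they were plated with 3 µM ponasterone A (induced, 2 × 10^4 cells/well) or without it (not induced, 6 × 10^3 cells/well) and held 24 h at 37 °C. Compound or DMSO control was then added for 48 h at 37 °C, followed by a standard XTT read-out.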

Tubulin (Homo sapiens) [15] = biological target: T1, Tubulin (Homo sapiens) (UniProt P68371+Q9H4B7+P0DPH7+P68366+Q13509+Q71U36+P04350+Q3ZCM7+P07437+P68363+Q9BQE3+Q6PEY2+Q13885+Q9BVA1+Q9BUF5); test: Displacement of [3H]colchicine from tubulin by SPA assay; type: protein-complex assay
MDR = test: Antiproliferative activity against LT12 MDR cells by XTT assay after 48 hrs; type: functional, cell-based; settings: Rattus norvegicus; how it was run: as §4
[16] = Cell cycle arrest in KB/HeLa cells by accumulation at G2/M phase at 3.16 nM; type: functional, cell-based; settings: Homo sapiens
L1210 [17] = test: Antiproliferative activity against L1210 cells by XTT assay after 48 hrs; type: functional, cell-based; settings: Mus musculus, L1210, 48 h; how it was run: as §4
[18] = Cell cycle arrest in KB/HeLa cells by accumulation at G2/M phase at 0.3 nM; type: functional, cell-based; settings: Homo sapiens; how it was run: as §1
[19] = Cell cycle arrest in KB/HeLa cells by accumulation at G2/M phase at 316 nM; type: functional, cell-based; settings: Homo sapiens; how it was run: as §1
[20] = Cell cycle arrest in KB/HeLa cells by accumulation at G2/M phase at 100 nM; type: functional, cell-based; settings: Homo sapiens; how it was run: as §1
[21] = Cell cycle arrest in KB/HeLa cells by accumulation at G2/M phase at 0.1 nM; type: functional, cell-based; settings: Homo sapiens; how it was run: as §1
[22] = Cell cycle arrest in KB/HeLa cells by accumulation at S phase at 3.16 nM; type: functional, cell-based; settings: Homo sapiens; how it was run: as §1
[23] = Cell cycle arrest in KB/HeLa cells by accumulation at S phase at 0.3 nM; type: functional, cell-based; settings: Homo sapiens; how it was run: as §1
[24] = Cell cycle arrest in KB/HeLa cells by accumulation at G1 phase at 100 nM; type: functional, cell-based; settings: Homo sapiens; how it was run: as §1
K562 [25] = test: Cell cycle arrest in K562 cells by accumulation at G2/M phase at 0.03 uM; type: functional, Homo sapiens; how it was run: as §3
Mus musculus [26] = test: Increase in survival of CD2F1 mouse subcutaneously implanted with P388 cells at 100 mg/kg after 21 days; type: functional; settings: route intraperitoneal
RKO [27] = test: Antiproliferative activity against RKO cells by XTT assay after 48 hrs; type: functional, cell-based; settings: Homo sapiens; how it was run: as §5
[28] = Cell cycle arrest in KB/HeLa cells by accumulation at S phase at 31.6 nM; type: functional, cell-based; settings: Homo sapiens; how it was run: as §1
Mus musculus [29] = test: Increase in survival of CD2F1 mouse subcutaneously implanted with P388 cells at 25 mg/kg after 21 days; type: functional; settings: route intraperitoneal
[30] = Cell cycle arrest in KB/HeLa cells by accumulation at G1 phase at 1 nM; type: functional, cell-based; settings: Homo sapiens; how it was run: as §1
NCI-H460 = test: Antiproliferative activity against NCI-H460 cells by XTT assay after 48 hrs; type: functional, cell-based; settings: Homo sapiens, NCI-H460, 48 h; how it was run: as §4
SF-268 = test: Antiproliferative activity against SF268 cells by XTT assay after 48 hrs; type: functional, cell-based; settings: Homo sapiens, SF-268, 48 h; how it was run: as §4
[31] = Cell cycle arrest in KB/HeLa cells by accumulation at S phase at 10 nM; type: functional, cell-based; settings: Homo sapiens; how it was run: as §1
[32] = Cell cycle arrest in KB/HeLa cells by accumulation at G2/M phase at 31.6 nM; type: functional, cell-based; settings: Homo sapiens; how it was run: as §1
P388 [33] = test: Antiproliferative activity against P388 cells by XTT assay after 48 hrs; type: functional, cell-based; settings: Mus musculus, P388, 48 h; how it was run: as §4
P388 [34] = test: Antiproliferative activity against P388 ADR cells by XTT assay after 48 hrs; type: functional, cell-based; settings: Mus musculus, P388, 48 h; how it was run: as §4
cells = settings: Rattus norvegicus, LT12, 48 h
Tubulin (Homo sapiens) [35] = biological target: T1, Tubulin (Homo sapiens); test: Displacement of [3H]paclitaxel from tubulin by SPA assay; type: protein-complex assay
[36] = Cell cycle arrest in KB/HeLa cells by accumulation at S phase at 316 nM; type: functional, cell-based; settings: Homo sapiens; how it was run: as §1
K562 [37] = test: Antiproliferative activity against human K562 cell line; type: functional, cell-based
SK-OV-3 = test: Antiproliferative activity against SKOV3 cells by XTT assay after 48 hrs; type: functional, cell-based; settings: Homo sapiens, SK-OV-3, 48 h; how it was run: as §4
[38] = Antiproliferative activity against KB/HeLa cells by XTT assay after 48 hrs; type: functional, cell-based; settings: Homo sapiens; how it was run: as §4
Tubulin = Tubulin (Sus scrofa, UniProt P02554+P02550); test: Inhibition of tubulin polymerization in porcine brain
[39] = Cell cycle arrest in KB/HeLa cells by accumulation at S phase at 100 nM; type: functional, cell-based; settings: Homo sapiens; how it was run: as §1
[40] = Cell cycle arrest in KB/HeLa cells by accumulation at G1 phase at 316 nM; type: functional, cell-based; settings: Homo sapiens; how it was run: as §1
K562 [41] = test: Cell cycle arrest in K562 cells by accumulation at G2/M phase at 0.06 uM; type: functional, Homo sapiens; how it was run: as §3
[42] = Cell cycle arrest in KB/HeLa cells by accumulation at G1 phase at 3.16 nM; type: functional, cell-based; settings: Homo sapiens; how it was run: as §1
Mus musculus [43] = test: Increase in survival of CD2F1 mouse subcutaneously implanted with P388 cells at 50 mg/kg after 21 days; type: functional; settings: route intraperitoneal

## COc1cc(/C=C2/c3ccccc3C(=O)c3ccsc32)cc(OC)c1O
[1]
  EC50: 98 nM
P388 [2]
  Activity: Active
K562 [3]
  Activity: 72%
[4]
  Activity: 24.6%
P388 [5]
  Activity: Active
[6]
  Activity: 65.6%
[7]
  Activity: 8.8%
[8]
  Activity: 25.9%
[9]
  Activity: 65.8%
[10]
  Activity: 64.8%
[11]
  Activity: 8.4%
L1210 [12]
  IC50: 680 nM
[13]
  Activity: 65.4%
RKO [14]
  IC50: > 9 µM
Tubulin (Homo sapiens) [15]
  Activity: 0.27 µM
MDR
  IC50: 170 nM
[16]
  Activity: 9.2%
L1210 [17]
  IC50: 340 nM
[18]
  Activity: 9.1%
[19]
  Activity: 89.5%
[20]
  Activity: 52.2%
[21]
  Activity: 9.7%
[22]
  Activity: 24.5%
[23]
  Activity: 25.3%
[24]
  Activity: 31.7%
K562 [25]
  Activity: 23%
Mus musculus [26]
  Activity: 106%
RKO [27]
  IC50: 30 nM
[28]
  Activity: 26%
Mus musculus [29]
  Activity: 83%
[30]
  Activity: 65.7%
NCI-H460
  IC50: 50 nM
SF-268
  IC50: 70 nM
[31]
  Activity: 26.5%
[32]
  Activity: 8.6%
P388 [33]
  IC50: 50 nM
P388 [34]
  IC50: 220 nM
cells
  IC50: 130 nM
Tubulin (Homo sapiens) [35]
  Activity: inactive
[36]
  Activity: 9.8%
K562 [37]
  IC50: 50 nM
SK-OV-3
  IC50: 70 nM
[38]
  IC50: 50 nM
Tubulin
  IC50: 0.38 µM
[39]
  Activity: 16.2%
[40]
  Activity: 0.8%
K562 [41]
  Activity: 55%
[42]
  Activity: 66.3%
Mus musculus [43]
  Activity: 111%
